The record followed here is ChEMBL document CHEMBL1641572, “Vasorelaxant effect of flavonoids through calmodulin inhibition: Ex vivo, in vitro, and in silico approaches” (Bioorg Med Chem, 2011).

SMILES strings stand for the structures. Active and inactive are the calls of the source. The calls are words filed in the database; no cut-off is given here.

Test [1] addresses T1, Calmodulin-1 (Homo sapiens, UniProt P0DP23). Put plainly: Inhibition of human recombinant calmodulin assessed as inhibition of calmodulin-sensitive cAMP phosphodiesterase activation after 15 mins by spectrophotometric analysis.
Test [2] deals with Aorta. As to the kind of experiment: Vasorelaxant activity in Wistar rat endothelium-denuded thoracic aortic ring assessed as inhibition of noradrenaline-induced contraction treated after noradrenaline challenge measured after 60 mins relative to control. Type of test: functional. The settings on record: 1 h.
Test [3] deals with Aorta. Put plainly: Vasorelaxant activity in Wistar rat endothelium-denuded thoracic aortic ring assessed as inhibition of noradrenaline-induced contraction treated after noradrenaline challenge measured after 60 mins. Type of test: functional, tissue-based. The settings on record: for IC50: 1 h. The method in brief: (§1)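 Thoracic aortic rings (3–5 mm) from Wistar rats (200–300 g), endothelium intact or manually removed, were held in Krebs at 37 °C gassed O2/CO2 (9:1) at 3.0 g resting tension. Three NA (0.1 µM) primings were given; endothelium status was checked by carbachol (1 µM) relaxation. Rings precontracted with NA received compounds in quarter-log cumulative concentrations under isometric recording. n=6 animals.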

The target of test [4] is T1, Calmodulin-1. As to the kind of experiment: Ratio of chlorpromazine IC50 to compound IC50 for human recombinant calmodulin.
Test [5] has as its system Aorta. Put plainly: Vasorelaxant activity in Wistar rat endothelium-intact thoracic aortic ring assessed as inhibition of noradrenaline-induced contraction treated after noradrenaline challenge measured after 60 mins relative to control. The format is functional. The settings on record: 1 h.
In test [6] the test system is Aorta. As to the kind of experiment: Vasorelaxant activity in Wistar rat endothelium-intact thoracic aortic ring assessed as inhibition of noradrenaline-induced contraction treated after noradrenaline challenge measured after 60 mins. The format is functional, tissue-based. The settings on record: for IC50: 1 h. The method in brief: as §1
Test [7] relates to Aorta. As to the kind of experiment: Vasorelaxant activity in Wistar rat endothelium-denuded thoracic aortic ring assessed as inhibition of noradrenaline-induced contraction treated after noradrenaline challenge measured after 60 mins in presence of chlorpromazine. The format is functional, tissue-based. The method, boiled down:
(§2)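 Rat aortic rings (endothelium intact or denuded) in 37 °C Krebs under 3.0 g tension were preincubated with chlorpromazine (1 µM). They were then contracted with NA, and compound was added in quarter-log cumulative concentrations while isometric tension was recorded. n=6 animals.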

For test [8], the system named is Aorta. Put plainly: Vasorelaxant activity in Wistar rat endothelium-intact thoracic aortic ring assessed as inhibition of noradrenaline-induced contraction treated after noradrenaline challenge measured after 60 mins in presence of chlorpromazine. Type of test: functional, tissue-based. The method, boiled down:
as §2

Test [9] addresses T1, Calmodulin-1. As to the kind of experiment: Inhibition of calmodulin assessed as inhibition of calmodulin-calcium-[…] complex formation.
Test [10] deals with T1, Calmodulin-1. As to the kind of experiment: Inhibition of calmodulin assessed as inhibition of calmodulin-calcium-PDE1 complex formation. The method in brief:
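Human recombinant CaM (0.08 µg) was preincubated 30 min with 0.015 units bovine-brain PDE1 and 0.063 units 5'-nucleotidase in Tris–HCl/imidazole buffer with Mg acetate, 2.5 mM CaCl2 and BSA, pH 7.0. Compounds at 0.5–65 µM in ACN/water (1:1) were added for 30 min. cAMP started a 15-min reaction, and malachite green read phosphate at 700 nm. IC50 came from hyperbolic fit, n≥6.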

In the case of `O=c1cc(-c2ccccc2)oc2cc(O)ccc12` [7-HYDROXYFLAVONE], the IC50 at Calmodulin-1 [1] amounted to 37.1 µM; with Aorta [3], 167 µM; in the test with Aorta [6], 37.8 µM. Moreover, the inhibition result on Calmodulin-1 [1], in the test on Aorta [3] and in the test with Aorta [6] was “Dose-dependent effect” in each case. The Emax with Aorta [2] is 40.4%; in the test on Aorta [5] it was 80.6%. Moreover, the Ratio IC50 on Calmodulin-1 [4] came to 0.54.
As for `COC(=O)C1=C(C)NC(C)=C(C(=O)OC)C1c1ccccc1[N+](=O)[O-]` [NIFEDIPINE], the Emax in the test with Aorta [2] was 102%. Besides, in the test with Aorta [3], the IC50 was determined as 0.02 µM.
Turning to `C[N+](C)(C)CCOC(N)=O` [CARBACHOL], the Emax in the test with Aorta [5] turned out to be 88.6%. For the same molecule, the IC50 in the test with Aorta [6] amounted to 0.79 µM.
As to `O=c1cc(-c2ccccc2)oc2ccc(O)cc12` [6-HYDROXYFLAVONE], the IC50 is 5.17 µM at Calmodulin-1 [1], 112 µM in the test with Aorta [3] and 20.8 µM with Aorta [6]. Besides, the inhibition entry at Calmodulin-1 [1], with Aorta [3] and in the test with Aorta [6] was “Dose-dependent effect” each time. Further, the Emax is 51.8% in the test with Aorta [2] and 105% in the test on Aorta [5]. On Calmodulin-1 [4], the Ratio IC50 was found to be 3.89. Besides, the outcome in the test with Aorta [7] and in the test on Aorta [8] was Active.
In the case of `O=C1C[C@@H](c2ccc(O)cc2)Oc2cc(O)cc(O)c21`, the inhibition result on Calmodulin-1 [1] is “Dose-dependent effect”.
Take `O=c1c(O)c(-c2ccccc2)oc2ccccc12` [FLAVONOL]: the results for the IC50 at Calmodulin-1 [1], in the test on Aorta [3] and with Aorta [6] were 55.2 µM, 248 µM and 204 µM, respectively. Also, the inhibition entry on Calmodulin-1 [1], in the test with Aorta [3] and in the test with Aorta [6] was “Dose-dependent effect” each time. The Emax in the test on Aorta [2] worked out at 29.8%; in the test with Aorta [5] it was 67.8%. On Calmodulin-1 [4], the Ratio IC50 was 0.36.
Consider `O=c1c(O)c(-c2ccc(O)c(O)c2)oc2cc(O)cc(O)c12` [QUERCETIN], for which the IC50 at Calmodulin-1 [1] is 13 µM; in the test on Aorta [3], 222 µM; with Aorta [6], 162 µM. In addition, the inhibition result at Calmodulin-1 [1], with Aorta [3] and with Aorta [6] was “Dose-dependent effect” throughout. The Emax in the test with Aorta [2] worked out at 43.2%; in the test on Aorta [5], 83.2%. At Calmodulin-1 [4], the Ratio IC50 was 2.82.
As for `COc1ccc([C@@H]2CC(=O)c3c(O)cc(O[C@@H]4O[C@H](CO[C@@H]5O[C@@H](C)[C@H](O)[C@@H](O)[C@H]5O)[C@@H](O)[C@H](O)[C@H]4O)cc3O2)cc1O` [HESPERIDIN], the IC50 was 70 µM at Calmodulin-1 [9] and 74 µM on Calmodulin-1 [10].
Regarding `O=c1cc(-c2ccccc2)oc2ccccc12` [FLAVONE], the IC50 on Calmodulin-1 [1] was found to be 102 µM; in the test with Aorta [3] it was 203 µM; with Aorta [6] it was 46 µM. Moreover, the inhibition result at Calmodulin-1 [1], in the test on Aorta [3] and in the test with Aorta [6] was “Dose-dependent effect” each time. Further, the Emax in the test with Aorta [2] came out at 81%; with Aorta [5], 98.6%. Moreover, at Calmodulin-1 [4], the Ratio IC50 was determined as 0.34.
`O=c1cc(-c2ccccc2)oc2cc(O)cc(O)c12` [CHRYSIN]: the figures for the concentration for half-maximal inhibition (IC50) at Calmodulin-1 [1], in the test on Aorta [3] and in the test with Aorta [6] were 33.4 µM, 107 µM and 75.7 µM, respectively. Moreover, the inhibition result at Calmodulin-1 [1], in the test on Aorta [3] and in the test with Aorta [6] was “Dose-dependent effect” in each case. Besides, the Emax stood at 16% with Aorta [2] and 44.8% in the test on Aorta [5]. The Ratio IC50 on Calmodulin-1 [4] was 1.03.

What is called IC50 is the concentration at which inhibition is half-maximal. One may read the Emax as the maximal effect, on the per cent scale that the assay sets.
